# Measured values reported in ChEMBL document CHEMBL1135676, “Comparative molecular field analysis of substrates for an aryl sulfotransferase based on catalytic mechanism and protein homology modeling” (J Med Chem, 2002).
# B1: Sulfotransferase 1A1 (Rattus norvegicus) (protein)
# chain: MEFSRPPLVHVKGIPLIKYFAETIGPLQNFTAWPDDLLISTYPKSGTTWMSEILDMIYQGGKLEKCGRAPIYARVPFLEFKCPGVPSGLETLEETPAPRLLKTHLPLSLLPQSLLDQKVKVIYIARNAKDVVVSYYNFYNMAKLHPDPGTWDSFLENFMDGEVSYGSWYQHVKEWWELRHTHPVLYLFYEDIKENPKREIKKILEFLGRSLPEETVDSIVHHTSFKKMKENCMTNYTTIPTEIMDHNVSPFMRKGTTGDWKNTFTVAQNERFDAHYAKTMTDCDFKFRCEL
# Columns and labels:
# not read [1] = substrate: Oc1ccccc1; experiment: not read
# not read [2] = substrate: Oc1ccc2ccccc2c1; experiment: not read
# [3] = substrate: Cc1ccc(O)cc1; experiment: (§1) Apparent Michaelis constant (Km) against Arylsulfotransferase (AST IV)
# How it was run: (§2)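 Recombinant rat hepatic AST IV, expressed in E. coli and purified. Each reaction held 1.0 μg enzyme, 0.2 mM PAPS, 8.3 mM 2-mercaptoethanol, varying substrate and 0.25 M potassium phosphate at pH 7.0. Mixtures were preincubated 2 min at 37 °C, started with enzyme, run 10 min at 37 °C and stopped with methanol. Substrate-dependent PAP formation was read by HPLC and corrected with substrate-free controls. kcat is in min⁻¹ and apparent Km in M.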
# [4] = substrate: CC[C@H](O)c1ccccc1; experiment: as §1
# How it was run: as §2
# [5] = substrate: CC(C)[C@H](O)c1ccccc1; experiment: as §1
# How it was run: as §2
# [6] = substrate: OCc1cccc2ccccc12; experiment: as §1
# How it was run: as §2
# [7] = substrate: O=[N+]([O-])c1ccc(CO)cc1; experiment: as §1
# How it was run: as §2
# [8] = substrate: Cc1ccc(CO)cc1; experiment: as §1
# How it was run: as §2
# [9] = substrate: OC1CCCc2ccccc21; experiment: as §1
# How it was run: as §2
# [10] = substrate: CCC[C@H](O)c1ccccc1; experiment: as §1
# How it was run: as §2
# [11] = substrate: CCCCCc1ccc(CO)cc1; experiment: as §1
# How it was run: as §2
# [12] = substrate: CCCCC[C@H](O)c1ccccc1; experiment: as §1
# How it was run: as §2
# [13] = substrate: CC(=O)Nc1ccc(O)cc1; experiment: as §1
# How it was run: as §2
# [14] = substrate: OCc1ccccc1; experiment: as §1
# How it was run: as §2
# [15] = target: Aryl sulfotransferase IV (Rattus norvegicus); experiment: as §1
# How it was run: as §2
# [16] = substrate: C[C@@H](O)c1ccccc1; experiment: as §1
# How it was run: as §2
# [17] = substrate: CCCCCCc1ccc(CO)cc1; experiment: as §1
# How it was run: as §2
# [18] = substrate: O=C(CBr)Nc1ccc(O)cc1; experiment: as §1
# How it was run: as §2
# [19] = substrate: CCc1ccc(O)cc1; experiment: as §1
# How it was run: as §2
# [20] = substrate: CCCCCCCc1ccc(CO)cc1; experiment: as §1
# How it was run: as §2
# [21] = substrate: Oc1ccc(-c2ccccc2)cc1; experiment: as §1
# How it was run: as §2
# [22] = substrate: CCCCCC[C@H](O)c1ccccc1; experiment: as §1
# How it was run: as §2
# [23] = substrate: CN[C@@H](C)C(O)c1ccccc1; experiment: as §1
# How it was run: as §2
# [24] = substrate: O=[N+]([O-])c1ccc(O)c(Cl)c1; experiment: as §1
# How it was run: as §2
# [25] = substrate: CCN(O)c1ccccc1; experiment: as §1
# How it was run: as §2
# [26] = substrate: COC(=O)[C@@H](N)Cc1ccc(O)cc1; experiment: as §1
# How it was run: as §2
# [27] = substrate: CCCCCc1ccc(O)cc1; experiment: as §1
# How it was run: as §2
# [28] = substrate: C[C@H](O)c1ccccc1; experiment: as §1
# How it was run: as §2
# [29] = substrate: CCCCCCCc1ccc(O)cc1; experiment: as §1
# How it was run: as §2
# [30] = substrate: CCCCc1ccc(CO)cc1; experiment: as §1
# How it was run: as §2
# [31] = substrate: OCc1ccoc1; experiment: as §1
# How it was run: as §2
# [32] = substrate: CCCc1ccc(O)cc1; experiment: as §1
# How it was run: as §2
# [33] = substrate: CCCN(O)c1ccccc1; experiment: as §1
# How it was run: as §2
# [34] = substrate: CCCCc1ccc(O)cc1; experiment: as §1
# How it was run: as §2
# [35] = substrate: CN[C@H](C)[C@H](O)c1ccccc1; experiment: as §1
# How it was run: as §2
# [36] = substrate: CCCCCCCCCc1ccc(O)cc1; experiment: as §1
# How it was run: as §2
# [37] = substrate: ONc1ccccc1; experiment: as §1
# How it was run: as §2
# [38] = substrate: [H][C@]12CC3(c4ccc(O)cc4)C[C@]([H])(C1)C[C@@]([H])(C3)C2; experiment: as §1
# How it was run: as §2
# [39] = substrate: OCc1ccc2ccccc2c1; experiment: as §1
# How it was run: as §2
# [40] = substrate: CN(O)c1ccccc1; experiment: as §1
# How it was run: as §2
# [41] = substrate: CCCC[C@H](O)c1ccccc1; experiment: as §1
# How it was run: as §2
# [42] = substrate: ONc1ccc(Cl)cc1; experiment: as §1
# How it was run: as §2
# [43] = substrate: CCCc1ccc(CO)cc1; experiment: as §1
# How it was run: as §2
# [44] = substrate: OCc1c[nH]c2ccccc12; experiment: as §1
# How it was run: as §2
protein,measurement,setting,value
B1,Km,not read [1],19 µM
same,Vmax,not read [1],0.35 µM/min
same,Km,not read [2],8 µM
same,Vmax,not read [2],1.13 µM/min
same,Km,[3],10 µM
same,Vmax,[3],0.32 µM/min
same,Km,[4],240 µM
same,Vmax,[4],0.0099 µM/min
same,Km,[5],1360 µM
same,Vmax,[5],0.0061 µM/min
same,Km,[6],30 µM
same,Vmax,[6],0.026 µM/min
same,Km,[7],199 µM
same,Vmax,[7],0.0206 µM/min
same,Km,[8],600 µM
same,Vmax,[8],0.508 µM/min
same,Km,[9],30 µM
same,Vmax,[9],0.0287 µM/min
same,Km,[10],360 µM
same,Vmax,[10],0.0085 µM/min
same,Km,[11],20 µM
same,Vmax,[11],0.109 µM/min
same,Km,[12],7 µM
same,Vmax,[12],0.0021 µM/min
same,Km,[13],92 µM
same,Vmax,[13],0.181 µM/min
same,Km,[14],50 µM
same,Vmax,[14],0.0305 µM/min
same,Km,[15],60 µM
same,Vmax,[15],0.182 µM/min
same,Km,[16],1730 µM
same,Vmax,[16],0.0206 µM/min
same,Km,[17],30 µM
same,Vmax,[17],0.0967 µM/min
same,Km,[18],22 µM
same,Vmax,[18],0.095 µM/min
same,Km,[19],10 µM
same,Vmax,[19],0.41 µM/min
same,Km,[20],410 µM
same,Vmax,[20],0.133 µM/min
same,Km,[21],91 µM
same,Vmax,[21],0.212 µM/min
same,Km,[22],20 µM
same,Vmax,[22],0.0052 µM/min
same,Km,[23],6990 µM
same,Vmax,[23],0.0225 µM/min
same,Km,[24],5 µM
same,Vmax,[24],0.028 µM/min
same,Km,[25],650 µM
same,Vmax,[25],0.273 µM/min
same,Km,[26],4000 µM
same,Vmax,[26],0.35 µM/min
same,Km,[27],9 µM
same,Vmax,[27],0.208 µM/min
same,Km,[28],250 µM
same,Vmax,[28],0.0337 µM/min
same,Km,[29],61 µM
same,Vmax,[29],0.132 µM/min
same,Km,[30],30 µM
same,Vmax,[30],0.13 µM/min
same,Km,[31],960 µM
same,Vmax,[31],0.0102 µM/min
same,Km,[32],6 µM
same,Vmax,[32],0.427 µM/min
same,Km,[33],161 µM
same,Vmax,[33],0.0986 µM/min
same,Km,[34],5 µM
same,Vmax,[34],0.296 µM/min
same,Km,[35],11000 µM
same,Vmax,[35],0.0404 µM/min
same,Km,[36],109 µM
same,Vmax,[36],0.091 µM/min
same,Km,[37],230 µM
same,Vmax,[37],0.043 µM/min
same,Km,[38],1 µM
same,Vmax,[38],0.0472 µM/min
same,Km,[39],26 µM
same,Vmax,[39],0.0776 µM/min
same,Km,[40],119 µM
same,Vmax,[40],0.085 µM/min
same,Km,[41],10 µM
same,Vmax,[41],0.0305 µM/min
same,Km,[42],26 µM
same,Vmax,[42],0.035 µM/min
same,Km,[43],40 µM
same,Vmax,[43],0.178 µM/min
same,Km,[44],29 µM
same,Vmax,[44],0.0332 µM/min
